Laboratory results reported in ChEMBL document CHEMBL1148372 (J Med Chem, 2004).
Active and inactive are the calls of the source. No cut-off for these calls is given here.

Columns and labels:
[1] = biological target: T1, D(4) dopamine receptor (Homo sapiens, UniProt P21917); test: In vitro EC50 tested on HEK293 cells co-transfected with human Dopamine receptor D4.4 using FLIPR assay; assay type: cell-based
T1 sequence (P21917 whole entry): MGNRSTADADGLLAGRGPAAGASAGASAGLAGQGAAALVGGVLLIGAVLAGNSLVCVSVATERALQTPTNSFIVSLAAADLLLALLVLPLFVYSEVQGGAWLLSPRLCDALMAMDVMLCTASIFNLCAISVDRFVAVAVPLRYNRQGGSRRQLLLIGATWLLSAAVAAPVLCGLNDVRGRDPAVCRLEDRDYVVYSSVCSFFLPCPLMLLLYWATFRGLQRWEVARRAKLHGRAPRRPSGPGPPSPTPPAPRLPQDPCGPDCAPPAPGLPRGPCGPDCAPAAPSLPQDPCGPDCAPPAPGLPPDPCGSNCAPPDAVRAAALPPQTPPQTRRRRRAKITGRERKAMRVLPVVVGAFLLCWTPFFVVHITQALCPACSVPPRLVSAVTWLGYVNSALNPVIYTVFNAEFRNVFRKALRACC
Outline: (§1)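 HEK293 cells coexpressing human D4.4 receptor and Gαqo5, plated at 20 000 cells/well and grown 2 days. Loaded 1 h at 23 °C with 4 µM Fluo-4 plus 0.04% Pluronic F-127 in DPBS, washed four times. Compound added, fluorescence read over 3 min.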

[2] = biological target: T2, D(4) dopamine receptor (Homo sapiens) (UniProt P21917); test: In vitro efficacy tested on human Dopamine receptor D4.4 were co-expressed with GRqo5 in HEK293 cells using FLIPR assay (Efficacy relative to 10 uM dopamine); assay type: cell-based; outline: as §1
T2 sequence (whole entry): T1 sequence (P21917 whole entry)

[3] = system: Rattus norvegicus; test: In vivo maximal penile erection in rats 60 min after subcutaneous administration; assay type: functional
Outline: (§2)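 Conscious male Wistar rats, adapted 60 min to a dim red-lit room, tested between 9:00 a.m. and 3:00 p.m. Dosed subcutaneously, then caged singly and observed directly for 60 min. Percent incidence is the share of animals with one or more erections; 8–30 animals per group. Maximally effective dose is the dose giving peak incidence, with significance versus control.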

[4] = system: Rattus norvegicus; test: In vivo maximal effective dose tested in rats for erection 60 min after subcutaneous administration; assay type: functional; outline: as §2
[5] = biological target: T2, D(4) dopamine receptor (Homo sapiens); test: In vitro efficacy tested on human D4.4 receptor were coexpressed with GRqo5 in HEK293 cells using FLIPR assay (Efficacy relative to 10 uM dopamine); assay type: cell-based; outline: as §1
[6] = biological target: T1, D(4) dopamine receptor; test: In vitro effective concentration tested on HEK293 cells co-transfected with human D4.4 receptor using FLIPR assay; assay type: cell-based
Outline: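 Human D4.4 receptor co-expressed with Gαqo5 in HEK293 cells, plated at 20 000 cells/well and grown 2 days. Loaded with 4 µM Fluo-4 and 0.04% Pluronic F-127 in DPBS with glucose and pyruvate for 1 h at 23 °C, then washed. Compound added and fluorescence read over 3 min on FLIPR. […] EC50 is the concentration giving half-maximal response.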

[7] = biological target: T3, D(4) dopamine receptor (Rattus norvegicus, UniProt P30729); test: In vitro effective concentration tested on HEK293 cells co-transfected with rat Dopamine receptor D4 using FLIPR assay; assay type: cell-based
T3 sequence (P30729 whole entry): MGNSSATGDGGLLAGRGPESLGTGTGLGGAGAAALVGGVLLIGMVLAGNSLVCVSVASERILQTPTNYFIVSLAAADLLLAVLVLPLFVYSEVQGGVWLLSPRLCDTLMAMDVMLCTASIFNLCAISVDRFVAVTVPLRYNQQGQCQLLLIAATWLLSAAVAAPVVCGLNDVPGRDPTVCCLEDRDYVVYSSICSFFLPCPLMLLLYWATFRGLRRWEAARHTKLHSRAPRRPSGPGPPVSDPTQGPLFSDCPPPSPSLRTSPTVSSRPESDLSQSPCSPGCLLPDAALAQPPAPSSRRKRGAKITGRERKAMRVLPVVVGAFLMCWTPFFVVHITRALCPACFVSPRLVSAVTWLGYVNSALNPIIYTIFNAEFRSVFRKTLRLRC

[8] = biological target: D(2) dopamine receptor (Rattus norvegicus) (UniProt P61169); test: In vitro efficacy tested on rat Dopamine receptor D2 were co-expressed with GRqo5 in HEK293 cells using FLIPR assay (Efficacy relative to 10 uM dopamine); assay type: cell-based
Chain of D(2) dopamine receptor (Rattus norvegicus) (P61169 whole entry): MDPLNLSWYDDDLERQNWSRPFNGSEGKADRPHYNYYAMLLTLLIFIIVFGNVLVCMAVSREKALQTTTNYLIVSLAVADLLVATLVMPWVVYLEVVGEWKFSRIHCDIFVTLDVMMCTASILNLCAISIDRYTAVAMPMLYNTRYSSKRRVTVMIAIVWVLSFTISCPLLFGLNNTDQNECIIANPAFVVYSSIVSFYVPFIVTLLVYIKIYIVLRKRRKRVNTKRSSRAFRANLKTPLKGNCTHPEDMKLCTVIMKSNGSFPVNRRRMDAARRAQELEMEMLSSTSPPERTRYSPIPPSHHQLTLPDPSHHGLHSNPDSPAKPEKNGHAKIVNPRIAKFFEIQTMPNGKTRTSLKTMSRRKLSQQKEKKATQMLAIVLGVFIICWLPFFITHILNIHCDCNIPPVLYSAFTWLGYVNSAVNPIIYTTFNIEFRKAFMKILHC

[9] = biological target: T1, D(4) dopamine receptor; test: In vitro binding affinity tested on HEK293 cells co-transfected with human D4.4 receptor using [3H]spiperone as a radioligand […]; assay type: cell-based
Outline: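 Competition binding to membranes from HEK-293 cells transfected with human D4.4, stored at −80 °C. Radioligand was 0.1 nM [3H]-spiperone, incubated 2 h in 50 mM Tris-HCl pH 7.4 with 5 mM KCl, 120 mM NaCl, 5 mM MgCl2 and 1 mM EDTA. Compounds were in buffer with 0.1% ascorbic acid. Samples were filtered through glass fibre and washed three times with cold Tris. Bound radioactivity was counted by scintillation to give Ki.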

[10] = biological target: T1, D(4) dopamine receptor; test: In vitro inhibitory concentration tested on human D4.4 receptor in HEK293 cells using FLIPR assay; assay type: cell-based

## COc1ccccc1C1CCN(Cc2nc3ccccc3[nH]2)CC1
[1]
  EC50: 100 nM
[2]
  Efficacy: 34%

## Fc1cccnc1N1CCN(Cc2nc3ccccc3[nH]2)CC1
[1]
  EC50: 24 nM
[2]
  Efficacy: 27%
[3]
  Activity: 75%
[4]
  Effective dose: 0.01 µM/kg

## CS(=O)(=O)c1cccnc1N1CCN(Cc2nc3ccccc3[nH]2)CC1
[1]
  EC50: 136 nM
[2]
  Efficacy: 27%

## Clc1ccc(N2CCN(Cc3nc4ccccc4[nH]3)CC2)nn1
[5]
  Efficacy: inactive

## CCc1cnc(N2CCN(Cc3nc4ccccc4[nH]3)CC2)nc1
[5]
  Efficacy: inactive

## Clc1ccccc1N1CCN(Cc2nc3ccccc3[nH]2)CC1
[1]
  EC50: 7.2 nM
[2]
  Efficacy: 39%

## Cn1c(CN2CCN(c3ccccn3)CC2)nc2ccccc21
[5]
  Efficacy: inactive

## Brc1cc(Br)c2[nH]c(CN3CCN(c4ccccn4)CC3)nc2c1
[1]
  EC50: 416 nM
[2]
  Efficacy: 37%
[3]
  Activity: 60%
[4]
  Effective dose: 0.03 µM/kg

## Fc1ccc2[nH]c(CN3CCN(c4ccccn4)CC3)nc2c1
[1]
  EC50: 8 nM
[2]
  Efficacy: 57%
[3]
  Activity: 75%
[4]
  Effective dose: 0.01 µM/kg

## C1=C(c2ccccc2)CCN(Cc2nc3ccccc3[nH]2)C1
[6]
  EC50: 228 nM
[2]
  Efficacy: 48%

## CC(C)n1c(CN2CCN(c3ccccn3)CC2)nc2ccccc21
[5]
  Efficacy: inactive

## CCOc1ccccc1N1CCN(Cc2nc3ccccc3[nH]2)CC1
[1]
  EC50: 25 nM
[2]
  Efficacy: 31%

## Cc1cccc(C)c1N1CCN(Cc2nc3ccccc3[nH]2)CC1
[5]
  Efficacy: inactive

## c1cnnc(N2CCN(Cc3nc4ccccc4[nH]3)CC2)c1
[5]
  Efficacy: inactive

## NCCc1ccc(O)c(O)c1 [DOPAMINE]
[7]
  EC50: 2.4 nM
[8]
  Efficacy: 100%

## FC(F)(F)c1ccnc(N2CCN(Cc3nc4ccccc4[nH]3)CC2)n1
[5]
  Efficacy: inactive

## COc1ccc2[nH]c(CN3CCN(c4ccccn4)CC3)nc2c1
[5]
  Efficacy: inactive

## C[C@@H]1CN(c2ccccn2)CCN1Cc1nc2ccccc2[nH]1
[1]
  EC50: 64 nM
[2]
  Efficacy: 34%

## c1ccc(Cn2c(CN3CCN(c4ccccn4)CC3)nc3ccccc32)cc1
[5]
  Efficacy: inactive

## C[C@H]1CN(c2ccccn2)CCN1Cc1nc2ccccc2[nH]1
[1]
  EC50: 52 nM
[2]
  Efficacy: 43%

## N#Cc1ccccc1N1CCN(Cc2nc3ccccc3[nH]2)CC1
[1]
  EC50: 14.6 nM
[2]
  Efficacy: 46%
[3]
  Activity: 65%
[4]
  Effective dose: 0.003 µM/kg

## O=[N+]([O-])c1ccccc1N1CCN(Cc2nc3ccccc3[nH]2)CC1
[1]
  EC50: 3.9 nM
[2]
  Efficacy: 40%

## Cc1cccc(N2CCN(Cc3nc4ccccc4[nH]3)CC2)n1
[1]
  EC50: 36.2 nM
[2]
  Efficacy: 36%
[3]
  Activity: 62%
[4]
  Effective dose: 0.03 µM/kg

## Fc1ccccc1N1CCN(Cc2nc3ccccc3[nH]2)CC1
[1]
  EC50: 14.7 nM
[2]
  Efficacy: 42%
[3]
  Activity: 70%
[4]
  Effective dose: 0.01 µM/kg

## Clc1cccnc1N1CCN(Cc2nc3ccccc3[nH]2)CC1
[5]
  Efficacy: inactive

## CSc1ccccc1N1CCN(Cc2nc3ccccc3[nH]2)CC1
[1]
  EC50: 86 nM
[2]
  Efficacy: 42%

## O=[N+]([O-])c1cccnc1N1CCN(Cc2nc3ccccc3[nH]2)CC1
[5]
  Efficacy: inactive

## O=C(N1CCCC1)n1c(CN2CCN(c3ccccn3)CC2)nc2ccccc21
[5]
  Efficacy: inactive

## c1ccc(C2CCN(Cc3nc4ccccc4[nH]3)CC2)nc1
[1]
  EC50: 14 nM
[2]
  Efficacy: 51%

## c1cnc(N2CCN(Cc3nc4ccccc4[nH]3)CC2)nc1
[1]
  EC50: 44.8 nM
[2]
  Efficacy: 49%
[3]
  Activity: 85%
[4]
  Effective dose: 0.1 µM/kg

## CCn1c(CN2CCN(c3ccccn3)CC2)nc2ccccc21
[5]
  Efficacy: inactive

## c1ccc(N2CCN(CCc3nc4ccccc4[nH]3)CC2)nc1
[1]
  EC50: 23 nM
[2]
  Efficacy: 62%

## c1ccc(Cc2ccccc2N2CCN(Cc3nc4ccccc4[nH]3)CC2)nc1
[5]
  Efficacy: inactive

## CN(C)C(=O)n1c(CN2CCN(c3ccccn3)CC2)nc2ccccc21
[5]
  Efficacy: inactive

## CCc1ccccc1N1CCN(Cc2nc3ccccc3[nH]2)CC1
[5]
  Efficacy: inactive

## Oc1ccc(N2CCN(Cc3nc4ccccc4[nH]3)CC2)nn1
[5]
  Efficacy: inactive

## COc1ccccc1N1CCN(Cc2nc3ccccc3[nH]2)CC1
[1]
  EC50: 12.4 nM
[2]
  Efficacy: 48%
[3]
  Activity: 60%
[4]
  Effective dose: 0.01 µM/kg

## CN1CCc2cccc3c2[C@H]1Cc1ccc(O)c(O)c1-3 [APOMORPHINE]
[7]
  EC50: 5.5 nM
[8]
  Efficacy: 103%
[3]
  Activity: 91%
[4]
  Effective dose: 0.1 µM/kg

## Oc1ccccc1N1CCN(Cc2nc3ccccc3[nH]2)CC1
[5]
  Efficacy: inactive

## N#Cc1cccnc1N1CCN(Cc2nc3ccccc3[nH]2)CC1
[1]
  EC50: 13.9 nM
[2]
  Efficacy: 50%

## Cc1ccc(C)c(N2CCN(Cc3nc4ccccc4[nH]3)CC2)c1
[9]
  Ki: 3.8 nM
[10]
  IC50: 1 nM

## C1=C(c2ccccn2)CCN(Cc2nc3ccccc3[nH]2)C1
[6]
  EC50: 11 nM
[2]
  Efficacy: 63%
[3]
  Activity: 75%
[4]
  Effective dose: 0.03 µM/kg

## Cc1ccc(N2CCN(Cc3nc4ccccc4[nH]3)CC2)cc1C
[9]
  Ki: 1.5 nM
[10]
  IC50: 5 nM
